From ChEMBL document CHEMBL2440028, “Identification of 1-[4-Benzyloxyphenyl)-but-3-enyl]-1H-azoles as New Class of Antitubercular and Antimicrobial Agents” (ACS Med Chem Lett, 2013)
Values after ≈ are worked out from the molar mass of the structure shown.

Tests used:
[1] = Selectivity index, ratio of CC50 for African green monkey Vero cells to MIC for Mycobacterium tuberculosis H37Rv; type: functional
[2] = test system: Mycobacterium tuberculosis; test: Antitubercular activity against Mycobacterium tuberculosis H37Rv assessed as growth inhibition after […] by agar microdilution method; type: functional
[3] = Cytotoxicity against African green monkey Vero cells after 24 hrs by MTS assay; type: cell-based; conditions: chlorocebus sabaeus
[4] = test system: Staphylococcus aureus; test: Antibacterial activity against Staphylococcus aureus ATCC 25923 assessed as growth inhibition after 24 hrs by microbroth dilution method; type: functional; conditions: ATCC 25923, 24 h
How it was run: (§1)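 Broth microdilution susceptibility testing following NCCLS guidelines (reference standard M27-A for yeasts), run against a panel of bacterial and fungal strains.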

[5] = test system: Klebsiella pneumoniae; test: Antibacterial activity against Klebsiella pneumoniae ATCC 27736 assessed as growth inhibition after 24 hrs by microbroth dilution method; type: functional; conditions: ATCC 27736, 24 h; how it was run: as §1
[6] = test system: Pseudomonas aeruginosa; test: Antibacterial activity against Pseudomonas aeruginosa ATCC BAA427 assessed as growth inhibition after 24 hrs by microbroth dilution method; type: functional; conditions: ATCC BAA427, 24 h; how it was run: as §1
[7] = test system: Escherichia coli; test: Antibacterial activity against Escherichia coli ATCC 9637 assessed as growth inhibition after 24 hrs by microbroth dilution method; type: functional; conditions: W; how it was run: as §1
[8] = Mean residence time in Sprague-Dawley rat at 10 mg/kg, po; type: ADME, organism-based; parameters: dose 10 mg/kg, route oral; conditions: in vivo
How it was run: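 Male Sprague-Dawley rats were given a single oral dose of 10 mg/kg. Serum concentration-time profiles were followed, and pharmacokinetic parameters, including mean residence time and clearance, were derived from them.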

[9] = test system: Sporothrix schenckii; test: Antifungal activity against Sporothrix schenckii isolated from patient assessed as growth inhibition after 72 to 96 hrs by microbroth dilution method; type: functional; how it was run: as §1
[10] = test system: Aspergillus fumigatus; test: Antifungal activity against Aspergillus fumigatus isolated from patient assessed as growth inhibition after 72 to 96 hrs by microbroth dilution method; type: functional; how it was run: as §1
[11] = test system: Candida parapsilosis; test: Antifungal activity against Candida parapsilosis ATCC 22019 assessed as growth inhibition after 24 to 48 hrs by microbroth dilution method; type: functional; conditions: Lodderomyces parapsilosis; how it was run: as §1
[12] = test system: Cryptococcus neoformans; test: Antifungal activity against Cryptococcus neoformans CDRI isolate assessed as growth inhibition after 24 to 48 hrs by microbroth dilution method; type: functional; how it was run: as §1
[13] = test system: Trichophyton mentagrophytes; test: Antifungal activity against Trichophyton mentagrophytes isolated from patient assessed as growth inhibition after 72 to 96 hrs by microbroth dilution method; type: functional; how it was run: as §1
[14] = test system: Candida albicans; test: Antifungal activity against Candida albicans isolated from patient assessed as growth inhibition after 24 to 48 hrs by microbroth dilution method; type: functional; how it was run: as §1

In the case of `Fc1ccc2nc(NC(c3ccc(OCc4ccc(OCCN5CCCCC5)cc4)cc3)C3CC3)sc2c1` (stereo not given), the “Selectivity Index” value [1] is reported as 0.78, the MIC [2] is reported as 6.25 µg/mL (≈ 11.8 µM) and the CC50 at 24 h [3] is reported as 4.93 µg/mL (≈ 9.27 µM).
For `c1ccc2sc(NC(c3ccc(OCc4ccc(OCCN5CCCCC5)cc4)cc3)C3CC3)nc2c1` (stereo not given), the MIC [2] was 12.5 µg/mL (≈ 24.3 µM).
For `C(=C\c1ccc(OCc2ccccc2)cc1)/CCn1cncn1`, the MIC [2] was > 25 µg/mL.
With `CC[C@@H](CO)NCCN[C@@H](CC)CO` [ETHAMBUTOL] the MIC [2] was 2 µg/mL (≈ 9.79 µM).
`Clc1ccc(COc2ccc(/C=C/CCn3cnc4ccccc43)cc2)cc1` showed an MIC [2] of 6.25 µg/mL (≈ 16.1 µM).
In the case of `CC1(C)S[C@@H]2[C@H](NC(=O)[C@H](N)c3ccccc3)C(=O)N2[C@H]1C(=O)O` [AMPICILLIN], the MIC [4] is reported as 0.04 µg/mL (≈ 0.114 µM), the MIC [5] is reported as 50 µg/mL (≈ 143 µM) and the MIC [6] is reported as > 50 µg/mL. For the same molecule, the MIC [7] was 3.12 µg/mL (≈ 8.93 µM).
`O=[N+]([O-])c1cn(CC/C=C/c2ccc(OCc3ccc(F)cc3)cc2)cn1` showed an MIC [2] of 50 µg/mL (≈ 136 µM).
For `Cc1cnn(CC/C=C/c2ccc(OCc3ccc(Br)cc3)cc2)c1`, the MRT [8] was 7.17 h.
`C(=C\c1ccc(OCc2ccccc2)cc1)/CCSc1nc2ccccc2s1` gave an MRT [8] of 6.02 h.
In the case of `COc1ccc(COc2ccc(/C=C/CCSc3nc4ccccc4[nH]3)cc2)cc1`, the MIC [2] is reported as > 12.5 µg/mL.
Molecule `c1ccc(COc2ccc(C(C3CC3)n3cnc4ccccc43)cc2)cc1` (stereo not given) has an MIC [2] of 12.5 µg/mL (≈ 35.3 µM).
`O=[N+]([O-])c1cn(C(c2ccc(OCc3ccc(F)cc3)cc2)C2CC2)cn1` (stereo not given) gave an MIC [2] of 12.5 µg/mL (≈ 34 µM).
With `c1ccc(COc2ccc(C(Nn3cnnc3)C3CC3)cc2)cc1` (stereo not given) the MIC [2] was > 12.5 µg/mL.
For `COc1ccc(COc2ccc(C(C3CC3)n3ccnc3)cc2)cc1` (stereo not given), the MIC [4] was 25 µg/mL (≈ 74.8 µM), the MIC [9] was 3.12 µg/mL (≈ 9.33 µM) and the MIC [10] was 6.25 µg/mL (≈ 18.7 µM). For the same molecule, the MIC [5] was 25 µg/mL (≈ 74.8 µM), the MIC [2] was 12.5 µg/mL (≈ 37.4 µM) and the MIC [11] was 50 µg/mL (≈ 150 µM). It also gave an MIC [12] of 50 µg/mL (≈ 150 µM), an MIC [6] of 50 µg/mL (≈ 150 µM) and an MIC [13] of 3.12 µg/mL (≈ 9.33 µM). For the same molecule, the MIC [7] was > 50 µg/mL and the MIC [14] was 25 µg/mL (≈ 74.8 µM).
`Cc1cnn(C(c2ccc(OCc3ccccc3Cl)cc2)C2CC2)c1` (stereo not given) gave an MIC [2] of 12.5 µg/mL (≈ 35.4 µM).
In the case of `OC(Cn1cncn1)(Cn1cncn1)c1ccc(F)cc1F` [FLUCONAZOLE], the MIC [9] is reported as 4 µg/mL (≈ 13.1 µM), the MIC [10] is reported as > 32 µg/mL and the MIC [2] is reported as 2.83 µg/mL (≈ 9.22 µM). It also gave an MIC [11] of 0.5 µg/mL (≈ 1.63 µM), an MIC [12] of 2 µg/mL (≈ 6.53 µM) and an MIC [13] of 16 µg/mL (≈ 52.2 µM). It also gave an MIC [14] of 1 µg/mL (≈ 3.27 µM).
In the case of `c1ccc2oc(NC(c3ccc(OCc4ccc(OCCN5CCCCC5)cc4)cc3)C3CC3)nc2c1` (stereo not given), the “Selectivity Index” value [1] is reported as 1.87, the MIC [4] is reported as 25 µg/mL (≈ 50.2 µM) and the MIC [9] is reported as 25 µg/mL (≈ 50.2 µM). The MIC [10] was > 50 µg/mL, the MIC [5] was > 50 µg/mL and the MIC [2] was 6.25 µg/mL (≈ 12.6 µM). The MIC [11] was 50 µg/mL (≈ 100 µM), the MIC [12] was 50 µg/mL (≈ 100 µM) and the MIC [6] was > 50 µg/mL. For the same molecule, the MIC [13] was 12.5 µg/mL (≈ 25.1 µM), the MIC [7] was > 50 µg/mL and the MIC [14] was 12.5 µg/mL (≈ 25.1 µM). It also gave a CC50 at 24 h [3] of 11.7 µg/mL (≈ 23.5 µM).
With `COc1ccc(COc2ccc(C(C3CC3)n3cnc4ccccc43)cc2)cc1` (stereo not given) the MIC [2] was > 12.5 µg/mL.
Molecule `c1ccc(COc2ccc(C(Nc3nc4ccccc4s3)C3CC3)cc2)cc1` (stereo not given) has an MRT [8] of 7.9 h.
`C(=C\c1ccc(OCc2ccccc2)cc1)/CCn1cnc2ccccc21` gave an MRT [8] of 3.22 h.
In the case of `C(=C\c1ccc(OCc2ccccc2)cc1)/CCSc1nc2ccccc2[nH]1`, the MIC [2] is reported as > 25 µg/mL.
In the case of `c1ccc2[nH]c(SC(c3ccc(OCc4ccc(OCCN5CCCCC5)cc4)cc3)C3CC3)nc2c1` (stereo not given), the MIC [2] is reported as > 50 µg/mL.
Molecule `Clc1ccc(COc2ccc(C(C3CC3)n3cncn3)cc2)cc1` (stereo not given) has an MIC [2] of 12.5 µg/mL (≈ 36.8 µM).
In the case of `c1ccc2sc(SC(c3ccc(OCc4ccc(OCCN5CCCCC5)cc4)cc3)C3CC3)nc2c1` (stereo not given), the “Selectivity Index” value [1] is reported as 32.2, the MIC [4] is reported as 12.5 µg/mL (≈ 23.6 µM) and the MIC [9] is reported as 12.5 µg/mL (≈ 23.6 µM). The MIC [10] was 25 µg/mL (≈ 47.1 µM), the MIC [5] was > 50 µg/mL and the MIC [2] was 3.12 µg/mL (≈ 5.88 µM). For the same molecule, the MIC [11] was > 50 µg/mL, the MIC [12] was 50 µg/mL (≈ 94.2 µM) and the MIC [6] was > 50 µg/mL. For the same molecule, the MIC [13] was 6.25 µg/mL (≈ 11.8 µM), the MIC [7] was > 50 µg/mL and the MIC [14] was 6.25 µg/mL (≈ 11.8 µM). The CC50 at 24 h [3] was 100 µg/mL (≈ 188 µM).
In the case of `Clc1ccc(COc2ccc(/C=C/CCn3nnc4ccccc43)cc2)cc1`, the MIC [2] is reported as > 12.5 µg/mL.
For `Cc1cnn(C(c2ccc(OCc3ccc(Br)cc3)cc2)C2CC2)c1` (stereo not given), the MIC [2] was > 50 µg/mL.
Work on `ClCC/C=C/c1ccc(OCc2ccc(OCCN3CCCCC3)cc2)cc1` yielded an MIC [2] of 4.46 µg/mL (≈ 11.2 µM).
`c1cc(OCCN2CCCCC2)ccc1COc1ccc(C(Nn2cnnc2)C2CC2)cc1` (stereo not given) showed an MIC [2] of 50 µg/mL (≈ 112 µM).
With `c1ccc(COc2ccc(C(C3CC3)n3cncn3)cc2)cc1` (stereo not given) the MIC [2] was > 12.5 µg/mL.
Molecule `NNC(=O)c1ccncc1` [ISONIAZID] has an MIC [2] of 0.025 µg/mL (≈ 0.182 µM).
In the case of `OC(c1ccc(OCc2ccc(OCCN3CCCCC3)cc2)cc1)C1CC1` (stereo not given), the “Selectivity Index” value [1] is reported as >10, the MIC [2] is reported as 3.12 µg/mL (≈ 8.18 µM) and the CC50 at 24 h [3] is reported as > 50 µg/mL.
For `CCCCSc1nc2ccccc2n1CC/C=C/c1ccc(OCc2ccccc2)cc1`, the MIC [2] was > 12.5 µg/mL.
`Brc1ccc(COc2ccc(C(C3CC3)n3cncn3)cc2)cc1` (stereo not given) gave an MIC [2] of 25 µg/mL (≈ 65.1 µM).
With `O=[N+]([O-])c1cnc(NC(c2ccc(OCc3ccccc3)cc2)C2CC2)s1` (stereo not given) the MIC [2] was > 25 µg/mL.
In the case of `c1ccc2c(c1)ncn2C(c1ccc(OCc2ccc(OCCN3CCCCC3)cc2)cc1)C1CC1` (stereo not given), the MIC [2] is reported as 12.5 µg/mL (≈ 26 µM).
Molecule `Clc1ccccc1C(c1ccccc1)(c1ccccc1)n1ccnc1` [CLOTRIMAZOLE] has an MIC [9] of 4 µg/mL (≈ 11.6 µM), an MIC [10] of 8 µg/mL (≈ 23.2 µM) and an MIC [11] of 1 µg/mL (≈ 2.9 µM). The MIC [12] was 0.25 µg/mL (≈ 0.725 µM), the MIC [13] was 2 µg/mL (≈ 5.8 µM) and the MIC [14] was 0.25 µg/mL (≈ 0.725 µM).
`c1ccc(COc2ccc(C(C3CC3)n3ccnc3)cc2)cc1` (stereo not given) gave an MIC [2] of 12.5 µg/mL (≈ 41.1 µM).
`Brc1ccc(COc2ccc(/C=C/CCn3cncn3)cc2)cc1` showed an MIC [2] of 4.78 µg/mL (≈ 12.4 µM).
